Bioassay records: PubChem BioAssay, Sanford-Burnham Center for Chemical Genomics
Rows were chosen to be rich in hits. Some 3.1% of all compounds tested hit in one or more screens of this group.
SENP8 block-1 = inhibitors of human SENP8 protease; Q96LD8; purified SENP8, Z-RLRGG-aminoluciferin cleavage, luminescence; inhibition, % at 10 µM; 330,000 tested, 1.2% active; in the data active = inhibition above about 50%
UBC13 inh = inhibitors of human UBC13 polyubiquitin chain formation; P61088; 330,000 tested, 0.47% active; TR-FRET; AID 485273; inhibition, % at 20 µM; in the data active = inhibition above about 45%, passing the limit was not always enough
Target sequence (P61088 whole entry, looked up): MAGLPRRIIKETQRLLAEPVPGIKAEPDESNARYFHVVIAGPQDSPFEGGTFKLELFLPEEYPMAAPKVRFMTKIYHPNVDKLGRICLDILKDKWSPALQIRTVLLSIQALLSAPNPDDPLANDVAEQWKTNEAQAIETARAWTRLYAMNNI
SENP6 block = blocks the human protease SENP6; Recombinant SENP6 catalytic domain, aminoluciferin luminescence; inhibition, % at 10 µM; AID 2599; 330,000 tested, 1.8% active;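 active = inhibition above about 50% at the single tested dose, limit read from the data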;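 also: plate controls were DMSO wells with enzyme for no effect and DMSO wells lacking enzyme for full effect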
Target sequence (Q9GZR1 628-1112 limits assumed): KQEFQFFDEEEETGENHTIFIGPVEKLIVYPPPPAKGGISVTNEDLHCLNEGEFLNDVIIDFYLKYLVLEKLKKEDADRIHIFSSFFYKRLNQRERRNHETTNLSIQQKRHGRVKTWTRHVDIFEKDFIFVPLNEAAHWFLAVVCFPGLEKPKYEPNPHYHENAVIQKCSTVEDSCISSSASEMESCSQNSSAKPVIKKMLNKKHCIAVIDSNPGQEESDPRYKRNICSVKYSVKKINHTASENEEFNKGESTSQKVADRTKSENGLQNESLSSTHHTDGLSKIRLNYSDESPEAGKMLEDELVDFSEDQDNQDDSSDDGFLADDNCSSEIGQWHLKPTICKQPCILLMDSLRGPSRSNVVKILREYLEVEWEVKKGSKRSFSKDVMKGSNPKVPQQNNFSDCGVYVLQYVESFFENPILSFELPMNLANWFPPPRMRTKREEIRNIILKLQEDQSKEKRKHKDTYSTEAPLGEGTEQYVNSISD
SENP7 inh = SENP7 protease inhibition; Q9BQF6; recombinant SENP7, Z-RLRGG-aminoluciferin luminescence, 40 min; inhibition, % at 5 µM; 330,000 tested, 1.5% active;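 active = inhibition above about 50% at the single test dose, limit read from the data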;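 also: plate controls were DMSO with enzyme for no effect and no enzyme buffer wells for full effect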
Apaf1 inhib = human Apaf-1 inhibition; O14727; 330,000 tested, 0.71% active; reconstituted apoptosome caspase-3 activity, DEVD-Rh110 fluorescence; inhibition, % at 20 µM; active = inhibition of at least 40% at 20 µM;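 also: plate controls were DMSO wells for no effect and DEVD-CHO caspase inhibitor wells for full effect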
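Material: reconstituted apoptosome with Apaf-1, cytochrome c, caspase-9, procaspase-3, dATP / Buffer or medium: pH 7.5 Hepes buffer with CHAPS, BSA, DTT / Also added: cytochrome c with DEVD-Rh110 / Schedule: compound with Apaf-1, dATP, procaspase-3 30 min, then 50 min reaction, room temperature / Technique: rhodamine 110 fluorescence at Ex 480/Em 540 nm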
SENP8 block-2 = inhibitors of human SENP8 protease | Q96LD8 | recombinant SENP8, Nedd8 substrate fluorescence | inhibition, % at 20 µM | 360,000 tested, 0.64% active | AID 602440; in the data active = inhibition mostly above about 40%, no sharp cut-off; inactive = mostly below about 27%
SENP8 confirm = confirmation of human SENP8 protease inhibitors; inhibition, % at 12.5 µM; shares compounds with SENP7 inh; Recombinant SENP8, Z-RLRGG-aminoluciferin luminescence, 60 min; 6,200 tested, 40% active;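 active = mean inhibition across replicates above about 50%, limit read from the data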
SENP6 conf = confirmation of human SENP6 protease inhibitors; AID 488915; inhibition, % at 12.5 µM; recombinant SENP6, Z-RLRGG-aminoluciferin luminescence; shares compounds with SENP7 inh; 6,200 tested, 58% active
SENP7 confirm = human SENP7 inhibition, confirmed; shares compounds with SENP7 inh; recombinant SENP7, Z-RLRGG-aminoluciferin luminescence, 40 min; inhibition, % at 12.5 µM; 6,200 tested, 69% active
Casp3 select = inhibits human caspase-3 in SENP selectivity test; shares compounds with SENP7 inh; purified caspase-3, Z-DEVD-aminoluciferin luminescence, 60 min; inhibition, % at 12.5 µM; 6,200 tested, 60% active; AID 488918;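 active = mean inhibition above about 50%, limit read from the data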;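 also: plate controls were enzyme with DMSO for no effect and wells without caspase-3 for full effect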
Luc interf = luminescence interference (SENP counter-screen) | 6,200 tested, 39% active | inhibition, % at 12.5 µM | AID 488919 | Pre-incubated SENP8/Z-RLRGG-aminoluciferin, luciferase luminescence interference | shares compounds with SENP7 inh;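 active = mean inhibition above about 50% when retested at one dose, limit read from the data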;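 also: plate controls were DMSO wells with completed reaction for no effect and substrate without enzyme for full effect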
Starred values were filed as active, the others as inactive; i = inactive; . = no result shown.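 The calls were made as follows, unless noted: active = mean inhibition above about 50% in the one-dose retest (limit read from the data); inactive = the rest.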

SMILES	SENP8 block-1	UBC13 inh	SENP6 block	SENP7 inh	Apaf1 inhib	SENP8 block-2	SENP8 confirm	SENP6 conf	SENP7 confirm	Casp3 select	Luc interf
O=c1c(Cl)c(NCCO)cnn1-c1cccc(Cl)c1	-12	2	-3	-5	10	-15	.	.	.	.	.
Cc1ccc(CN2CCN(C(=O)/C=C/[C@H]3O[C@@H](n4cc(C)c(=O)[nH]c4=O)C[C@@H]3O)CC2)cc1	.	.	.	.	.	12	.	.	.	.	.
CCCCCCCCN1C(=O)[C@H](CC(=O)NCc2ccc(C)o2)C[C@@]2(C(=O)OCC)CCC=C12	.	.	.	.	.	14	.	.	.	.	.
COc1ccc(NC(=O)N2C[C@H]3CON(C)[C@H]3C[C@H]2c2ccc(N3CCCCC3)cc2)cc1	.	.	.	.	.	13	.	.	.	.	.
COc1ccc(/C=C/c2noc(-c3ccccc3O)n2)cc1	88*	-6	89*	88*	14	-8	57*	49	62*	53*	4
Cc1ccc2occ(/C=C/C(=O)O)c(=O)c2c1	34	8	74*	32	-8	-181	64*	58*	86*	58*	61*
O=C(CC[C@H]1O[C@@H](n2ccc(=O)[nH]c2=O)[C@H](O)[C@@H]1O)N[C@@H](Cc1ccccc1)C(=O)NCC1CCCCC1	.	.	.	.	.	12	.	.	.	.	.
Cc1cc(-c2ccc3c(c2)COc2c4ccccc4nn2-3)on1	86*	8	93*	49	-8	-356	-28	7	37	26	7
CC(C)(C)S(=O)N1Cc2cc(C(=O)N3CCOCC3)nc(-c3cccc(Br)c3)c2[C@@H]1CCO (stereo partly drawn)	.	.	.	.	.	-17	.	.	.	.	.
C#CCOCCOCCOCCNc1nc(N2CCOCC2)nc(N2CCN(C(=O)CCCCCCCCCCNC(=O)[C@H](CO)n3cc(CCCSC)nn3)CC2)n1	4	2	-1	-11	25	8	.	.	.	.	.
N/C(=N\OC(=O)c1ccc(Cl)cc1Cl)c1ccccc1	93*	0	101*	99*	1	18	98*	99*	103*	98*	98*
Cc1csc(CN(C)C(=O)CC2C(=O)NCCN2Cc2ccccc2C)n1 (stereo not drawn)	.	.	.	.	.	-19	.	.	.	.	.
c1ccc(CN2CCC3CC2c2cc(N4CCOCC4)ccc23)cc1 (stereo not drawn)	.	.	.	.	.	6	.	.	.	.	.
Cc1ccc(NC(=O)/C(Cl)=C/c2ccccc2)cc1C	67*	2	86*	81*	11	14	2	80*	96*	54*	37
Cc1cc(NC(=O)OC(C)(C)C)c(-n2nnnc2C(C(=O)c2ccccc2)N2CCOCC2)cc1C (stereo not drawn)	.	.	.	.	.	20	.	.	.	.	.
O=C(NC(Cc1ccccc1)C(=O)N1CCN(c2ccc(F)cc2)CC1)c1ccccc1 (stereo not drawn)	.	.	.	.	.	8	.	.	.	.	.
Cc1ccc(S(=O)(=O)N(C)C)cc1-n1c(SCC(=O)Nc2ccc(F)cc2)nc2ccccc2c1=O	-2	-4	4	9	4	8	.	.	.	.	.
COc1ccc(C(=O)Nc2nnc(SCC(=O)NC3CCCC3)s2)c(OC)c1	37	11	64*	63*	1	-47	15	12	12	18	4
c1ccc(-c2nnc(-c3ccccn3)nn2)nc1	79*	-65	14	11	-27	33	-4	54*	85*	86*	66*
O=C(CSc1ncnc2ccccc12)c1cccs1	8	-2	-66	56*	-2	2	30	52*	87*	27	7
COc1ccc(N=Cc2sc3ccccc3c2Cl)cc1	25	-3	30	58*	-4	31	10	22	36	37	15
O=C(Nc1ccc(S(=O)(=O)N2CCCCCC2)cc1)c1[nH]ncc1[N+](=O)[O-]	75*	-19	75*	41	3	10	-7	72*	90*	65*	78*
COc1cc(C=C2C(=O)C=CC2=O)ccc1O	.	.	.	.	.	20	.	.	.	.	.
COC(=O)CCCn1cc(CN2CC(N(C)C)CS2(=O)=O)nn1 (stereo not drawn)	.	.	.	.	.	2	.	.	.	.	.
CCCN(CC(=O)Nc1ccccc1C)C(=O)c1ccc(OCc2c(C)noc2C)cc1	-6	5	-13	-1	2	20	.	.	.	.	.
SMILES	SENP8 block-1	UBC13 inh	SENP6 block	SENP7 inh	Apaf1 inhib	SENP8 block-2	SENP8 confirm	SENP6 conf	SENP7 confirm	Casp3 select	Luc interf
O=C(CC[C@H]1O[C@@H](n2ccc(=O)[nH]c2=O)[C@H](O)[C@@H]1O)NC1CCN(Cc2ccccc2)C1 (stereo partly drawn)	.	.	.	.	.	20	.	.	.	.	.
Cc1cc(C(=O)Nc2ccccc2C(=O)O)oc1C	47	-7	64*	13	9	2	68*	64*	90*	88*	73*
COC(=O)c1cc(S(=O)(=O)N2CCOCC2)c(Cl)cc1N1CCOCC1	-7	6	-3	-1	-19	11	.	.	.	.	.
Cc1c(C(=O)Nc2ccc3c(c2)OCO3)oc2ccccc12	58*	2	70*	67*	14	2	75*	75*	92*	59*	65*
COc1ccc2oc(=O)c(C(=O)Nc3ccccc3C)cc2c1	47	1	65*	74*	5	-12	38	36	45	50*	11
Cc1cncc(NCc2cccc(Cl)c2)n1	.	.	.	.	.	i	.	.	.	.	.
CC(C)(C)c1ccc(NC(=O)COC(=O)c2ccc([N+](=O)[O-])s2)cc1	.	.	.	.	.	20	.	.	.	.	.
Cc1c(C(=O)N2CCC(C)CC2)oc2ccc(S(=O)(=O)N3CCC4(CC3)OCCO4)cc12	3	1	6	75*	-4	8	6	8	7	3	2
O=C(O)c1cc(O)c2c(c1)C(=O)c1cc(O)cc(O)c1C2=O	28	-74	52*	-6	8	3	67*	60*	84*	23	72*
COc1ccc(-c2csc(COC(=O)C(C)(C)C)n2)cc1	-4	-1	14	31	7	14	.	.	.	.	.
CCCCn1nnnc1C(c1ccccc1)N1CCN(C/C=C/c2ccccc2)CC1 (stereo not drawn)	.	.	.	.	.	7	.	.	.	.	.
CN1CCOc2c1cnn(CCO)c2=O	.	.	.	.	.	-326	.	.	.	.	.
CC(NC(=O)C1CCN(C(=O)c2ccc(F)cc2)CC1)c1ccc(S(N)(=O)=O)cc1 (stereo not drawn)	0	4	7	1	-3	10	.	.	.	.	.
COc1ccccc1-c1noc(-c2cccs2)n1	59*	10	76*	68*	-7	16	78*	78*	92*	78*	80*
